Compound activity: PubChem BioAssay, Broad Institute
In the library only some 1.6% were active in any assay of this set; here they are far more common.
SR-BI uptake up: enhances SR-BI lipid uptake from DiI-HDL | CHO ldlA[mSR-BI] cells, DiI-HDL uptake fluorescence, 3 h; 100 = double the neutral-control signal | activation, % at 12.5 µM | 320,000 compounds, 0.096% hits;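 active means mean replicate activation of at least 60% and every replicate at or above 60%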
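System: CHO ldlA[mSR-BI] cells / Medium: HEPES-buffered (25 mM, pH 7.4) F12 plus 0.5% BSA / Probe or stimulus: labelled HDL, 10 µg/mL / Doses: single compound concentration, delivered by pin transfer / Schedule: 3 h, 37 °C / Measured by: DiI fluorescence, bottom read / Measure: cell-associated DiI fluorescence as measure of HDL uptake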
dFosB act: mouse delta FosB homodimer activation; purified delta FosB, TAMRA-CDK5 oligo fluorescence polarization; percent of positive-control signal above neutral wells; P13346; AID 493131; 340,000 compounds, 0.99% hits; activation, % at 25 µM;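 active means mean activation above about 17%, with every replicate also reaching it, limit read from the data, passing the limit was not always enough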
S100A4 inh HTS: blocks human S100A4 binding to myosin IIA peptide; P26447; S100A4/TAMRA-MyoIIA peptide fluorescence polarization; inhibition, % at 10.7 µM; 360,000 compounds, 0.14% hits; AID 652163;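 active means mean inhibition of at least 70% across replicates, with every replicate also reaching that level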
Target sequence (P26447 whole entry, looked up): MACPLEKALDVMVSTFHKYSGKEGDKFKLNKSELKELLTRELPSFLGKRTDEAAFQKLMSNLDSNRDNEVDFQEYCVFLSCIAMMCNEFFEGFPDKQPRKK
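assay system = human S100A4 monomer with TAMRA-labelled myosin IIA peptide | also added = labelled myosin peptide probe, 5 nM | incubation = 5 min between mix addition and reading | control set = DMSO and TFP controls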
RAD54 inh: blocks human RAD54 Holliday junction branch migration; Q92698; FAM/BHQ fluorescence; inhibition, % at 10.4 µM; 360,000 compounds, 0.14% hits; AID 602329;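 active means mean normalized replicate activity at least 40 and at least half of replicates scoring 40 or more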;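 further: inhibitors cause a drop in the FAM fluorescence signal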
SR-BI DiI inh: inhibitors of mouse SR-BI mediated HDL lipid uptake. ldlA[mSR-BI] CHO cells, DiI-HDL uptake fluorescence, 3 h. inhibition, % at 12.5 µM. 320,000 compounds, 0.96% hits;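 active means mean replicate inhibition of at least 70% and a set share of replicates each scoring 70 or more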
Target sequence (Q61009 whole entry, looked up): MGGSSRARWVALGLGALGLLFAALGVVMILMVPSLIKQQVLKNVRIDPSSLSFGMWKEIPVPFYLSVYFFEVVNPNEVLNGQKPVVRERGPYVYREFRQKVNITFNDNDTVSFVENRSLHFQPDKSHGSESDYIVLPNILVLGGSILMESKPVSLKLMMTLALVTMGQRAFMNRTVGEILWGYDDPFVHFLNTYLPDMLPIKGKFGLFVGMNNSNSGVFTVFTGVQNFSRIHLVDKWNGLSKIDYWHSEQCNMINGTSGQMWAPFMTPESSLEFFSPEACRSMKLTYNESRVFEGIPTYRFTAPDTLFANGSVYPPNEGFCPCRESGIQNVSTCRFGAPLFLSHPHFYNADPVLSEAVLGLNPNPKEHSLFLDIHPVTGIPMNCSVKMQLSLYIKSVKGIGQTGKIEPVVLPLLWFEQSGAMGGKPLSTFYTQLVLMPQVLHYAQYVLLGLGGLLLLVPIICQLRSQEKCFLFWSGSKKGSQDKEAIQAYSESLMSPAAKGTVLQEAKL
PvdQ acylase: blocks Pseudomonas aeruginosa PvdQ acylase activity; inhibition, % at 10 µM; purified PvdQ acylase, fluorescence plate reader; 340,000 compounds, 0.063% hits; AID 488965; in the data active means inhibition above about 30%, passing the limit was not always enough
Numbers stand for hits; ! = not active in a repeat.

Screening COc1cc(NC(=O)c2ccco2)c(OC)cc1NC(=O)c1cc(OC)c(OC)c(OC)c1 returned SR-BI uptake up inactive, dFosB act inactive, RAD54 inh inactive, SR-BI DiI inh 79 and PvdQ acylase inactive.
For NC(=S)NNc1ccnc2cc(Cl)ccc12 the results were SR-BI uptake up inactive, dFosB act inactive, S100A4 inh HTS inactive, SR-BI DiI inh 90 and PvdQ acylase inactive.
For COC(=O)CNC(=O)CNC(=O)c1nn(-c2ccc(OC)c(Cl)c2)c(=O)c2ccccc12 the results were dFosB act inactive, RAD54 inh inactive, SR-BI DiI inh inactive and PvdQ acylase inactive.
`CCc1ccc(/C=C2/Sc3ccccc3N(CC(=O)NCCCN3CCOCC3)C2=O)cc1` gave SR-BI uptake up inactive, dFosB act inactive, S100A4 inh HTS inactive, RAD54 inh inactive, SR-BI DiI inh inactive and PvdQ acylase inactive.
CCN(CC)c1ccc(C2Nc3cccc4cccc(c34)N2)c(O)c1 was read as SR-BI uptake up inactive, dFosB act inactive, S100A4 inh HTS inactive, RAD54 inh inactive, SR-BI DiI inh 114 and PvdQ acylase inactive.
For COC(=O)c1cc(C(=O)OC)cc(-n2c(C)cc(C(=O)CC#N)c2C)c1 the results were SR-BI uptake up inactive, dFosB act inactive, SR-BI DiI inh 76 and PvdQ acylase inactive.
Screening O=S(=O)(NCc1ccc2c(c1)OCO2)c1ccc(F)cc1 returned SR-BI uptake up inactive, dFosB act inactive, S100A4 inh HTS inactive, RAD54 inh inactive, SR-BI DiI inh inactive and PvdQ acylase inactive.
For COc1ccc2nc(NC(=O)C3CCCN(S(=O)(=O)c4cccs4)C3)sc2c1 (centres undefined) the results were SR-BI uptake up inactive, dFosB act inconclusive, RAD54 inh inactive, SR-BI DiI inh inactive and PvdQ acylase inactive.
For CO[C@@H]1CN(C)C(=O)c2ccc(NC(=O)Nc3ccccc3F)cc2OC[C@H](C)N(C(C)=O)C[C@@H]1C the results were S100A4 inh HTS inactive and RAD54 inh inactive.
For CC1=Nc2ccc(C)cc2/C1=C/c1c(N)n2oc(C)cc2nc1=O the results were SR-BI uptake up inactive, dFosB act inactive, S100A4 inh HTS inactive, RAD54 inh inactive, SR-BI DiI inh 93! and PvdQ acylase inactive.
CO[C@@H]1CN(C)C(=O)c2cc(NC(=O)NC(C)C)ccc2OC[C@@H](C)N(CCC(F)(F)F)C[C@@H]1C was read as RAD54 inh inactive.
COc1ccccc1NC(=O)N(C)C[C@@H]1Oc2ncc(C#CC(C)C)cc2C(=O)N([C@@H](C)CO)C[C@H]1C was read as S100A4 inh HTS inactive and RAD54 inh inactive.
For O=C1CCc2cc(S(=O)(=O)N3CCCCC3)cc3c2N1CCC3 the results were SR-BI uptake up inactive, dFosB act inactive, S100A4 inh HTS 73, SR-BI DiI inh inactive and PvdQ acylase inactive.
For Cc1ccc(C(=O)OCC(=O)Nc2ccccc2)cc1NC(=O)c1ccco1 the results were SR-BI uptake up inactive, dFosB act 26.9, RAD54 inh inactive, SR-BI DiI inh inactive and PvdQ acylase inactive.
CCn1cc(C(=O)OCC(=O)OC2CC(C)CCC2C(C)C)c(=O)c2ccc(C)nc21 (centres undefined) was read as SR-BI uptake up inactive, dFosB act inactive, RAD54 inh inactive, SR-BI DiI inh 81 and PvdQ acylase inactive.
For Cc1ccccc1NC(=O)CSc1nc(Nc2ccccc2)nc(N2CCOCC2)n1 the results were SR-BI uptake up inactive, dFosB act inactive, RAD54 inh inactive, SR-BI DiI inh 80.6 and PvdQ acylase inactive.
`CCOc1ccc(-c2c(C(=O)N/N=C/c3c[nH]c4ccccc34)nnn2-c2nonc2N)cc1` gave SR-BI uptake up inactive, dFosB act inactive, S100A4 inh HTS inactive, RAD54 inh inactive, SR-BI DiI inh 88.1 and PvdQ acylase inactive.
For COc1ccc(OC)c2sc(N(CCN(C)C)C(=O)c3cc(Cl)sc3Cl)nc12 the results were SR-BI uptake up inactive, dFosB act inactive, S100A4 inh HTS inactive, SR-BI DiI inh inactive and PvdQ acylase inactive.
Screening O=C(NC(=S)NNC(=O)c1cc2ccccc2cc1O)c1ccco1 returned SR-BI uptake up inactive, dFosB act inactive, S100A4 inh HTS inactive, SR-BI DiI inh 146 and PvdQ acylase inactive.
Screening O=C(C[n+]1ccc(-c2cc(C(=O)Nc3cccc(C(F)(F)F)c3)c3ccccc3n2)cc1)c1cccc([N+](=O)[O-])c1 returned SR-BI uptake up inactive, dFosB act inactive, S100A4 inh HTS inactive, RAD54 inh inactive, SR-BI DiI inh 87.2 and PvdQ acylase inactive.
O=C(N[C@H]1CC[C@@H](CCNS(=O)(=O)Cc2ccccc2)O[C@@H]1CO)c1cnccn1 was read as S100A4 inh HTS inactive and RAD54 inh inactive.
`O=C(NC(=S)Nc1cccc(NC(=S)NC(=O)c2ccco2)n1)c1ccco1` gave SR-BI uptake up inactive, dFosB act 23, S100A4 inh HTS inactive, SR-BI DiI inh inactive and PvdQ acylase inactive.
Screening COC(=O)c1ccc(C(=O)Nc2ccc3nc(-c4ccncc4)[nH]c3c2)cc1 returned SR-BI uptake up inactive, dFosB act 43.9, S100A4 inh HTS inactive, RAD54 inh inactive, SR-BI DiI inh inactive and PvdQ acylase inactive.
`Cc1ccc(C(C)C)c(OCc2ccc(C(=O)N/N=C/c3ccc(O)c(O)c3)cc2)c1` gave SR-BI uptake up inactive, dFosB act inactive, RAD54 inh inactive, SR-BI DiI inh 82 and PvdQ acylase inactive.
COC(=O)C[C@H]1CC[C@@H]2[C@H](COc3ccc(NS(=O)(=O)c4ccc(F)cc4)cc3C(=O)N2C)O1 was read as S100A4 inh HTS inactive and RAD54 inh inactive.
`COc1ccc(-c2cc3c(=O)n(CC(=O)NCCCc4ccccc4)ncn3n2)cc1` gave SR-BI uptake up inactive, dFosB act inactive, S100A4 inh HTS inactive, RAD54 inh inactive, SR-BI DiI inh inactive and PvdQ acylase inactive.
Screening C[C@H](CO)N1C[C@H](C)[C@H](CN(C)Cc2ccc(Oc3ccccc3)cc2)Oc2ccc(NC(=O)CCCN(C)C)cc2C1=O returned S100A4 inh HTS inactive and RAD54 inh inactive.
For c1ccc(-c2cc3c(N4CCCC4)ncnc3s2)cc1 the results were SR-BI uptake up inactive, dFosB act inactive, S100A4 inh HTS inactive, SR-BI DiI inh inactive and PvdQ acylase inactive.
CCN(CC(=O)Nc1c(F)cccc1F)C(=O)CNC(=O)c1ccc2ccccc2c1 was read as SR-BI uptake up inactive, dFosB act inactive, S100A4 inh HTS inactive, RAD54 inh inactive, SR-BI DiI inh inactive and PvdQ acylase inactive.
